Calls of active or inactive are those of the source. No cut-off for these calls is given here.
Key:
Calu-1 = test: Effect on total ERK level in human Calu-1 cells incubated for 24 hrs by HTRF analysis; type: functional, cell-based
Method in brief: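 Calu-1 cells carry two KRAS G12C alleles and were sourced from CLS. Total and pERK levels were both analyzed after compound treatment.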

[1] = biological target: T1, Cyclin-dependent kinase 11A (Homo sapiens) (UniProt Q9UQ88); test: Inhibition of CDC2L2 (unknown origin) assessed as residual activity at 100 nM by KINOMEscan analysis relative to control
T1 sequence (whole entry): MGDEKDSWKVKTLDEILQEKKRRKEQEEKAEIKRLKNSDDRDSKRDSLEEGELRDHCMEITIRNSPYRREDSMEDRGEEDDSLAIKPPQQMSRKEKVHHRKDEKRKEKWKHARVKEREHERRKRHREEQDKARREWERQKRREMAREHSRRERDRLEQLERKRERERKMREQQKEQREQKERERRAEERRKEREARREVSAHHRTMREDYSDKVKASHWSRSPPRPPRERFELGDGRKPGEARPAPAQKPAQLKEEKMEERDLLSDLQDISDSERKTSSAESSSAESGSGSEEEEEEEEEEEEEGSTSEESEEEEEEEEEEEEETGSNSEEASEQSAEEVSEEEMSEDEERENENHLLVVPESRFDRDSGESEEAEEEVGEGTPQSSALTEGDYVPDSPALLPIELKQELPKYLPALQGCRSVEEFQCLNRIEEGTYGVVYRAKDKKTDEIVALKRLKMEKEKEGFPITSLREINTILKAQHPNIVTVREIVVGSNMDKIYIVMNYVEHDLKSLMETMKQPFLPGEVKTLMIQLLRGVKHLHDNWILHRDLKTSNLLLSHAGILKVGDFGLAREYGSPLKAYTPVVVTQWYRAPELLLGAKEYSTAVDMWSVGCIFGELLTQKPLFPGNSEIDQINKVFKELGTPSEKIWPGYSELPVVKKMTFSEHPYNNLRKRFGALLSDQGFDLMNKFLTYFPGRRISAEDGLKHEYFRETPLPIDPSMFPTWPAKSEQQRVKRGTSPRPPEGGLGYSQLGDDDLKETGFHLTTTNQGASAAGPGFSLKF

[2] = biological target: T2, Megakaryocyte-associated tyrosine-protein kinase (Homo sapiens) (UniProt P42679); test: Inhibition of CTK (unknown origin) assessed as residual activity at 100 nM by KINOMEscan analysis relative to control
T2 sequence (whole entry): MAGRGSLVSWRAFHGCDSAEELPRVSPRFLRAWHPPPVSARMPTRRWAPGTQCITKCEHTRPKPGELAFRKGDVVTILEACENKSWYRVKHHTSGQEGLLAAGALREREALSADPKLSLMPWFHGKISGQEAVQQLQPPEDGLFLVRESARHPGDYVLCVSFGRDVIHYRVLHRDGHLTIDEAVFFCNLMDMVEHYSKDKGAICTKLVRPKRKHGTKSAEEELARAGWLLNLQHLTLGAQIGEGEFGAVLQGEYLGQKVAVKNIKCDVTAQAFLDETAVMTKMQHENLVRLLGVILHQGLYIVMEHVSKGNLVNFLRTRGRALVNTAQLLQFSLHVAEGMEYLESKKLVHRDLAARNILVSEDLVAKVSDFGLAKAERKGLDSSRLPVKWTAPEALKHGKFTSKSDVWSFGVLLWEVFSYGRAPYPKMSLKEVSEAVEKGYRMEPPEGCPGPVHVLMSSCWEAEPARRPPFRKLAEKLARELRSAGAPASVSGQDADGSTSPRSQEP

[3] = biological target: T3, Ephrin type-B receptor 3 (Homo sapiens) (UniProt P54753); test: Inhibition of EPHB3 (unknown origin) assessed as residual activity at 100 nM by KINOMEscan analysis relative to control
T3 sequence (whole entry): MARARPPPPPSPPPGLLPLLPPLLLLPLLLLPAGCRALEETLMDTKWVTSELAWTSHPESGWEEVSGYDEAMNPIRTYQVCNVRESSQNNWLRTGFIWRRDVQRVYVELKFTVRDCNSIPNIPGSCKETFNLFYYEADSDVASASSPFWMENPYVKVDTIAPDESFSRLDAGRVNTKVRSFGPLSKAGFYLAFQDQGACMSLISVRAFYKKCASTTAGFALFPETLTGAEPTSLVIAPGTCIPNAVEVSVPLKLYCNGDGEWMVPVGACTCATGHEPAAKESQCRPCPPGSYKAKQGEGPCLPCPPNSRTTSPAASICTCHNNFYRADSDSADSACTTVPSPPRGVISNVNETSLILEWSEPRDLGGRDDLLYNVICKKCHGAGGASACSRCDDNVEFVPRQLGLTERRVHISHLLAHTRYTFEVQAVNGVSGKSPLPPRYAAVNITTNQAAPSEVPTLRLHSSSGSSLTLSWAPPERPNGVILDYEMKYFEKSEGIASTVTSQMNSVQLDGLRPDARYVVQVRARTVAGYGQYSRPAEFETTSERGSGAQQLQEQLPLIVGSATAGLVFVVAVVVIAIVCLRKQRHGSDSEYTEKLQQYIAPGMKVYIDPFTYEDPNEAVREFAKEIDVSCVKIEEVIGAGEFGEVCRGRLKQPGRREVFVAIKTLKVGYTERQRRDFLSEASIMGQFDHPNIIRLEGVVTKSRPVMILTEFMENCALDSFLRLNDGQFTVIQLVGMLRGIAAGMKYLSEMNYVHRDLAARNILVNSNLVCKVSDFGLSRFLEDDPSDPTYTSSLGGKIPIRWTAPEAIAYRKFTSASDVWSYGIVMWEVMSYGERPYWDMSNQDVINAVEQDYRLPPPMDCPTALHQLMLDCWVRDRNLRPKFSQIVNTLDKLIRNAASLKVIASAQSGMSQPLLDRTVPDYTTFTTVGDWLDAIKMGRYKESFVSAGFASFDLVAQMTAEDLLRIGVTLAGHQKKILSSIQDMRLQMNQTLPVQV

[4] = biological target: Serine/threonine-protein kinase Nek7 (Homo sapiens) (UniProt Q8TDX7); test: Inhibition of NEK7 (unknown origin) assessed as residual activity at 100 nM by KINOMEscan analysis relative to control
Chain of Serine/threonine-protein kinase Nek7 (Homo sapiens) (Q8TDX7 whole entry, looked up): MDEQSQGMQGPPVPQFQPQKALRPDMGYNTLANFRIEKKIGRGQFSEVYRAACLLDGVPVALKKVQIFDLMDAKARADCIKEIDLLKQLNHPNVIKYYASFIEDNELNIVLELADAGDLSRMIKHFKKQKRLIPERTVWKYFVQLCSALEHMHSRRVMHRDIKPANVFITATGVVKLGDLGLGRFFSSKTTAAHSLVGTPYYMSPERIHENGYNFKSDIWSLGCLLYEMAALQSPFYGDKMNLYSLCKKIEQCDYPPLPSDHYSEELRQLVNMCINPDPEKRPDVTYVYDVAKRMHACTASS

[5] = biological target: Rho-associated protein kinase 1 (Homo sapiens) (UniProt Q13464); test: Inhibition of ROCK1 (unknown origin) assessed as residual activity at 100 nM by KINOMEscan analysis relative to control
Chain of Rho-associated protein kinase 1 (Homo sapiens) (Q13464 2-1354 limits assumed): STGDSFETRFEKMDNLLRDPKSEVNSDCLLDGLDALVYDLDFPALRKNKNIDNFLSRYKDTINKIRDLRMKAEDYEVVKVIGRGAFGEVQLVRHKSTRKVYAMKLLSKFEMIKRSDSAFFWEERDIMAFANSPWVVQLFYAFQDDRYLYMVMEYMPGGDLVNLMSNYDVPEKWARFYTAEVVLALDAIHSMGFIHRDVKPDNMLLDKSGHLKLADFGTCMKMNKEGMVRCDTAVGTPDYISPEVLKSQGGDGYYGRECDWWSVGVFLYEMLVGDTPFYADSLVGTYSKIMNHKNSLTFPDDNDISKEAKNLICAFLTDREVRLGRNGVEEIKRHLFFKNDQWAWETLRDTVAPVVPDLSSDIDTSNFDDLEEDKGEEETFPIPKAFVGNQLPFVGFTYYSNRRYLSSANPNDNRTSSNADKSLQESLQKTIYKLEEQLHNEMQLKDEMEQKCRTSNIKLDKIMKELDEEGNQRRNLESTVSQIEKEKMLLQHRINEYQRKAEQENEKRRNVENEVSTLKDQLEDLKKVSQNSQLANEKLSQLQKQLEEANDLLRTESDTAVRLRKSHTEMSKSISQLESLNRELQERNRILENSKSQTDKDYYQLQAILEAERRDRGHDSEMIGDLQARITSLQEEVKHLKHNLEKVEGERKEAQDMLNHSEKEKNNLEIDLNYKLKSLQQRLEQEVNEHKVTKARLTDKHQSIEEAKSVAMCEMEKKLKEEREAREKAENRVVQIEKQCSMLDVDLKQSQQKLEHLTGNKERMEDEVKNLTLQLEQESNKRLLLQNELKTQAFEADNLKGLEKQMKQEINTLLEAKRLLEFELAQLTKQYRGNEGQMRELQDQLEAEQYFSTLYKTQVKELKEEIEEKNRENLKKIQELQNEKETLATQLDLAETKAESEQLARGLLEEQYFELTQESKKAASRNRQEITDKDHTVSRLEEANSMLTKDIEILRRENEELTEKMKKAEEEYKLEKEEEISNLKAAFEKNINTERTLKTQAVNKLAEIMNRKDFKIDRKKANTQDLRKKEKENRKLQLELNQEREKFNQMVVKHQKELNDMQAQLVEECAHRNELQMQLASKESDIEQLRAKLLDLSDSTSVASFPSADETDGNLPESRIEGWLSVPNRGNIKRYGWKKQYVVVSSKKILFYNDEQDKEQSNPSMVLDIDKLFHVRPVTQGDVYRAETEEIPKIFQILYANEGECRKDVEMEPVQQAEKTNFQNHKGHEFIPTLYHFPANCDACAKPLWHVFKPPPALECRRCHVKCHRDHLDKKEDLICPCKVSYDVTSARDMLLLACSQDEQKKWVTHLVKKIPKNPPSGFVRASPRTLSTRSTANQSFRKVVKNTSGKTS

With `CNCc1ccccc1-c1csc([C@@H](C)Nc2nc(C)nc3cc(OC)c(OC)cc23)c1` [BAY-293] the Activity (Calu-1) was “inactive”.
`COc1cc2ncnc(N[C@H](C)c3cccc4ccccc34)c2cc1OC` was tested, and the Activity [1] was 82%, the Activity [2] was 64% and the Activity [3] was 71%. It also gave an Activity [4] of 100% and an Activity [5] of 77%.

From ChEMBL document CHEMBL5678818, “Discovery of potent SOS1 inhibitors that block RAS activation via disruption of the RAS-SOS1 interaction” (Proc Natl Acad Sci U S A, 2019)
